Experimental findings from ChEMBL document CHEMBL3244358, “Conformational analogues of antihypertensive agents related to guanethidine” (J Med Chem, 1977) are described below.

Calls of active or inactive are those of the source. The rule behind the calls is not given here.

The species named for one assay is Cavia porcellus. Put plainly: Equipotent molar ratio, ratio of compound ID50 to guanethidine ID50 for adrenergic receptor in guinea pig vas deferens assessed as inhibition of electrically-induced release of norepinephrine.
Take `N=C(N)N[C@@H]1C[C@H]1c1ccccc1`: the EPMR is 2.52.
Take `N=C(N)NCCc1cccc2ccccc12`: the EPMR was determined as 6.
Take `N=C(N)NCCc1ccc2ccccc2c1`: the EPMR is 2.5.
As to `N=C(N)NCC1Cc2ccccc21` (stereo unspecified), the EPMR was determined as 1.25.
In the case of `N=C(N)NC1CCc2ccccc21` (stereo unspecified), the EPMR worked out at 2.9.
Regarding `N=C(N)NC[C@H]1C[C@H]1c1ccccc1` (relative stereo), the EPMR was determined as 4.55.
Take `N=C(N)NC1CCc2ccc([N+](=O)[O-])cc21` (stereo unspecified): the EPMR is 10.
Still for that read-out and setting: the same measure for `N=C(N)NCc1cccc2ccccc12`: 0.095; for `N=C(N)NC/C=C\C1CCCCC1`: 0.049; for `N=C(N)NC[C@@H]1C[C@H]1c1ccccc1`: 3.65.
Regarding `N=C(N)NC/C=C/C1CCCCC1`, the EPMR turned out to be 0.39.

The species named for the next assay is Cavia porcellus. Description: Antagonist activity at adrenergic receptor in guinea pig vas deferens assessed as inhibition of electrically-induced release of norepinephrine measured every 10 mins. Format: tissue-based. The method in brief: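 Isolated guinea pig vas deferens in Krebs solution, stimulated transmurally for 15 s every 4 min at 25-35 shocks/s, 0.1 ms pulses, supramaximal 110-120 V. Salts were dissolved in distilled water, with a fresh preparation for each drug. Responses were read at 10-min intervals. ID50, the bath concentration giving 50% inhibition, came from dose-response curves of at least three concentrations, as free base.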
Regarding `N=C(N)N[C@@H]1C[C@H]1c1ccccc1`, the ID50 was determined as 5.05 µM.
On to `N=C(N)NCCc1cccc2ccccc12`, for which the ID50 turned out to be 1.2 ×10⁻⁵ M.
For the compound `N=C(N)NCCc1ccc2ccccc2c1`, the ID50 came to 5 µM.
`N=C(N)NCCN1CCCCCCC1`: the ID50 came out at 2 µM.
`N=C(N)NCC1Cc2ccccc21` (stereo unspecified): the ID50 is 2.5 µM.
Regarding `N=C(N)NC1CCc2ccccc21` (stereo unspecified), the ID50 was 5.8 µM.
Consider `N=C(N)NC[C@H]1C[C@H]1c1ccccc1` (relative stereo), for which the ID50 was 9.1 µM.
With `N=C(N)NC1CCc2ccc([N+](=O)[O-])cc21` (stereo unspecified), the ID50 worked out at 2 ×10⁻⁵ M.
Regarding `N=C(N)NCc1cccc2ccccc12`, the ID50 is 1.9 ×10⁻⁷ M.
In the case of `N=C(N)NC/C=C\C1CCCCC1`, the ID50 is 9.8 ×10⁻⁸ M.
As for `N=C(N)NC[C@@H]1C[C@H]1c1ccccc1`, the ID50 turned out to be 7.3 µM.
Take `N=C(N)NC/C=C/C1CCCCC1`: the ID50 turned out to be 7.7 ×10⁻⁷ M.

For another assay, the species on record is Cavia porcellus. Description: Antagonist activity at adrenergic receptor in guinea pig vas deferens assessed as inhibition of electrically-induced release of norepinephrine at 1 x 10^-4 M measured every 10 mins. It counts as tissue-based.
With `N=C(N)N[C@H]1C[C@H]1c1ccccc1` (relative stereo), the inhibition result is “inactive”.
Regarding `N=C(N)NC1Cc2ccccc2C1`, the inhibition entry is “inactive”.
As for `COc1ccc2c(c1)CCC2NC(=N)N` (stereo unspecified), the inhibition result is “inactive”.
